Screening results as filed in PubChem.
APP transl inh: APP translation inhibition. SH-SY5Y APP 5'UTR-luciferase reporter, luminescence. inhibition, % at 2 µM. 0.82% of 190,000 active. AID 1285;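 active = inhibition above a set limit, derived from the sample mean plus 3 SD, cut at about 45% in these data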
IEC-6 tox: IEC-6 cytotoxicity, counter-screen for KLF5 inhibitors | luminescence viability | inhibition, % at 5 µM | 0.78% of 290,000 active | AID 1825;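 also: 0% = plate median of test compound wells and 100% = cytotoxic reference compound wells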
BaF3 tox: counter-screen for JAK2V617F inhibitors: parental Ba/F3 viability inhibitors; CellTiter-Glo ATP luminescence; inhibition, % at 5.6 µM; 1.1% of 220,000 active; AID 1486;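 active = inhibition above a per-campaign cutoff, the mean inhibition of all tested compounds plus 3 SD, cut at about 27% in these data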;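 also: 0% = DMSO wells and 100% = JAK Inhibitor I control wells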
bCat nuc transl: beta-catenin nuclear translocation modulation; HeLa beta-catenin nuclear translocation, immunofluorescence imaging; nuclear translocation activity, % at 5 µM; 0.3% of 190,000 active;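 active = nuclear translocation activity above 50% at 5 µM, with a well cell count of 50 or more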;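 also: per-cell ratio of nuclear to cytoplasmic median beta-catenin stain intensity; plate controls were DMSO negative control for no effect and GSK-3 inhibitor IX positive control for full effect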
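Assay system: human HeLa cells, native beta-catenin; doses: 5 µM primary, 0.02–20 µM confirmation; incubation: compound treatment 24 h, 37°C, 5% CO2; technique: fluorescence imaging of beta-catenin antibody stain plus DAPI; measure: % activation, nuclear-to-cytoplasmic median beta-catenin signal ratio per cell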
MT stabilizer: microtubule stabilization, imaging screen | HeLa tubulin immunostaining HCS, 24 h; share of cells brighter than vehicle mean+2SD | % tubulin-high responders, % at 10 µM | 0.83% of 200,000 active | AID 2205;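 active = plate Z-score above 3 for both tubulin-high and condensed-nucleus cell shares, with cell loss under 80%, at 10 µM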;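 also: anti alpha tubulin signal scored within the nucleus-defined area of each cell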
Ba/F3 V617F tox: reduce viability of Ba/F3 cells dependent on JAK2V617F | Ba/F3 EpoR-JAK2V617F viability, ATP luminescence | inhibition, % at 5.6 µM | 1.1% of 220,000 active | AID 1446;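 active = inhibition above the campaign mean plus 3 SD over all tested compounds, cut at about 24% in these data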;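 also: cytokine-independent growth of Ba/F3 cells driven by EpoR plus mutant JAK2; 0% = DMSO-treated cells and 100% = JAK inhibitor I control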
IEC-6 cytotox cf: IEC-6 cytotoxicity, confirmation assay; shares compounds with IEC-6 tox; IEC-6 rat intestinal epithelial viability, luminescence; inhibition, % at 5 µM; 63% of 1,900 active; AID 1907;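 also: 0% = vehicle and 100% = reference cytotoxic drug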
Active calls of the source: *. This is a sample that favours compounds with a hit; in the whole collection about 2.2% have one here. Rule as the data show it, unless noted: active = inhibition above about 22%; inactive = the rest.

Screening CC[n+]1ccccc1/C=C/c1ccc(N(C)C)cc1 returned APP transl inh -2, IEC-6 tox 22*, BaF3 tox 76*, bCat nuc transl 0, MT stabilizer 4, Ba/F3 V617F tox 99* and IEC-6 cytotox cf 23*.
For CCOc1ccccc1NC(=O)C1CCCN(S(=O)(=O)c2ccc(-n3cnnn3)cc2)C1 (stereo not given) the results were IEC-6 tox -1.
Screening C=CCn1c(SCC(=O)c2cccs2)nc2sc(CC)cc2c1=O returned APP transl inh 2, IEC-6 tox 30*, BaF3 tox 0, bCat nuc transl -2, MT stabilizer 1, Ba/F3 V617F tox -3 and IEC-6 cytotox cf 36*.
For Cc1ccc(Nc2nnc(-c3ccccc3N)o2)cc1C the results were IEC-6 tox 6, BaF3 tox 2, bCat nuc transl 1 and Ba/F3 V617F tox -3.
Screening CC(=O)N1CCN(c2ccc(NC(=O)c3ccccc3Cl)cc2)CC1 returned IEC-6 tox 1.
Screening CCOC(=O)c1sc(N)c(C(=O)Nc2ccccc2OC)c1C returned APP transl inh 47*, IEC-6 tox 38*, BaF3 tox 36*, bCat nuc transl 80*, MT stabilizer 22*, Ba/F3 V617F tox 40* and IEC-6 cytotox cf 46*.
CC1(C)CC(=O)C2=C(C1)NC(Nc1nc3ccccc3o1)=NC2c1ccccn1 (stereo not given) was read as APP transl inh 8, IEC-6 tox 23*, BaF3 tox 9, bCat nuc transl -1, MT stabilizer 7, Ba/F3 V617F tox 3 and IEC-6 cytotox cf 9.
O=S(=O)(c1ccc2c(c1)nc(COc1ccc(Cl)cc1)n2CC1CCCO1)N1CCOCC1 (stereo not given) was read as APP transl inh -4, IEC-6 tox 37*, BaF3 tox 56*, bCat nuc transl 8, MT stabilizer 3, Ba/F3 V617F tox 33* and IEC-6 cytotox cf -8.
`CCCCCC[N+](C)(C)CCSSCC[N+](C)(C)CCCCCC` gave IEC-6 tox -4, BaF3 tox 4, bCat nuc transl 0 and Ba/F3 V617F tox -5.
For Cc1ccc(C(=O)Nc2ccccc2SCC2CSc3nc4ccccc4c(=O)n32)cc1 (stereo not given) the results were APP transl inh 3, IEC-6 tox 70*, BaF3 tox 6, MT stabilizer 2, Ba/F3 V617F tox 4 and IEC-6 cytotox cf 45*.
COc1cccc(/C=N/n2c(COc3ccccc3)n[nH]c2=S)c1 was read as IEC-6 tox -5.
`COC(=O)c1ccc(/C=C2/SC(=S)N(CCCC(=O)Nc3ccccn3)C2=O)cc1` gave APP transl inh 0, IEC-6 tox -5, BaF3 tox 8, bCat nuc transl 2, MT stabilizer 2 and Ba/F3 V617F tox -1.
For CCOc1ccc(N2C(=O)C3C4C=CC([C@H]5CC45)[C@@H]3C2=O)cc1 (stereo not given in full) the results were IEC-6 tox -4.
O=C(Cc1n[nH]c(=O)c2ccccc12)NC(c1ccccc1)c1ccccc1 was read as IEC-6 tox -10, BaF3 tox -3, bCat nuc transl 0 and Ba/F3 V617F tox -3.
`COc1ccc(/C=C/C(=O)c2cc(F)ccc2OC(=O)c2ccccc2OC)cc1OC` gave APP transl inh 89*, IEC-6 tox 52*, BaF3 tox 10, bCat nuc transl 9, MT stabilizer 4, Ba/F3 V617F tox 3 and IEC-6 cytotox cf 41*.
`CCOc1cc(/C=C2\CN(C)C/C(=C\c3ccc(O)c(OCC)c3)C2=O)ccc1O` gave IEC-6 tox 88* and IEC-6 cytotox cf 38*.
COc1cccc(CNC(=O)c2cccc(NC(=O)C3=C(C)OCCS3)c2)c1 was read as IEC-6 tox -2.
`CC(=O)c1cccc(NS(=O)(=O)c2cc(-c3cnc(C4CC4)o3)ccc2C)c1` gave IEC-6 tox 41* and IEC-6 cytotox cf 31*.
O=C(CCc1ccccc1)NC(=S)Nc1ccccc1[N+](=O)[O-] was read as IEC-6 tox 1.
CN(Cc1ccccc1F)C(=O)c1sccc1-c1ccccc1 was read as IEC-6 tox 10.
Screening CCOc1ccc(N=Nc2ccc(O)c3ncccc23)cc1 returned IEC-6 tox 14.
COc1cc2ncnc(NCc3ccc(F)cc3)c2cc1OC was read as IEC-6 tox 25* and IEC-6 cytotox cf 32*.
For COc1ccc(NC(C)=[N+](C)CCNS(=O)(=O)c2ccc(Cl)cc2)cc1 the results were IEC-6 tox 3.
Screening CCN(CC)c1ccc(/C=N/NC(=O)c2nnn(-c3nonc3N)c2C(C)C)c(O)c1 returned IEC-6 tox 97* and IEC-6 cytotox cf 68*.
`C/C(=N/NC(=O)CNC(=O)c1ccccn1)c1ccccc1` gave APP transl inh -12, IEC-6 tox -3, BaF3 tox 6, bCat nuc transl 0, MT stabilizer 2 and Ba/F3 V617F tox -2.
`O=c1[nH]c(/C=C2\C=Nc3ccccc32)c(O)n1Cc1ccccc1F` gave APP transl inh 63*, IEC-6 tox 41*, BaF3 tox 67*, bCat nuc transl 1, MT stabilizer 2, Ba/F3 V617F tox 99* and IEC-6 cytotox cf 37*.
Screening COc1ccc(S(=O)(=O)N2CCCOC2CNC(=O)C(=O)NCCc2ccco2)cc1C (stereo not given) returned IEC-6 tox 28* and IEC-6 cytotox cf 6.
Screening CC1C/C(=C/c2ccco2)C(=O)/C(=C/c2ccco2)C1 (stereo not given) returned APP transl inh 1, IEC-6 tox -4, BaF3 tox 2, bCat nuc transl -1, MT stabilizer 4 and Ba/F3 V617F tox 1.
CCc1cc2c(=O)[nH]c(-c3ccccn3)nc2s1 was read as APP transl inh -34, IEC-6 tox 27*, BaF3 tox 2, MT stabilizer 4, Ba/F3 V617F tox -3 and IEC-6 cytotox cf 49*.
For FC(F)(F)c1cnc(Sc2nnc(-c3cccs3)n2CC2CCCO2)c(Cl)c1 (stereo not given) the results were APP transl inh 0, IEC-6 tox 25*, BaF3 tox 0, bCat nuc transl 2, MT stabilizer 1, Ba/F3 V617F tox 1 and IEC-6 cytotox cf 34*.
Screening O=C(Cc1cccc2ccccc12)Nc1ccc(Br)cc1C(=O)O returned IEC-6 tox 25* and IEC-6 cytotox cf 3.
`O=C(NCc1cccc(F)c1F)C1CCC(=O)N(C2CCCCCC2)C1` (stereo not given) gave IEC-6 tox -6.
COC(=O)c1ccc(S(=O)(=O)N2CCCCCC2)n1C was read as IEC-6 tox 11, BaF3 tox 2, bCat nuc transl -1 and Ba/F3 V617F tox -2.
`COc1ccccc1NC(=O)NC1CCCCCCC1` gave IEC-6 tox -1.
`COc1ccccc1/C=C/CN1CCC(Oc2cc(C(=O)NC3CC3)ccc2OC)CC1` gave IEC-6 tox 6.
CCOc1ccccc1OCC(=O)N/N=C(\C)Cc1ccc(OC)cc1 was read as APP transl inh 92*, IEC-6 tox 70*, BaF3 tox 73*, bCat nuc transl 4, MT stabilizer 15*, Ba/F3 V617F tox 72* and IEC-6 cytotox cf -17.
